Measured values published in PubChem BioAssay.
Calls of active or inactive are those of the source.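 The calls were made as follows, unless noted: active = viability at or below 30% in both replicate assays; inconclusive = viability at or below 30% in just one of the two assays; inactive = the rest.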

How the values were obtained:
[1] = SK-BR-3 cell growth inhibitors, pilot screen, 24 h, human (AID 572;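 active = viability at or below 10% of carrier control in both of two separate runs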;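 also: compound exposure lasted between 18 and 24 h rather than exactly 24 h; 100% = carrier-treated control wells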); settings: SK-BR-3 viability, CellTiter-Glo luminescence, at 10 µM, stronger effect = lower value
[2] = HUVEC growth inhibition – cell-based, human, primary screen (AID 575); settings: HUVEC proliferation, CellTiter-Glo luminescence, 72 h; at 10 µM; stronger effect = lower value;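 also: 100% = median of untreated cell wells with 0.1% DMSO on each plate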
Summary of the method: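 Assay system: Primary human umbilical vein endothelial cells | Quantity: 1250 cells per well | Medium: Supplemented EBM, 2% fetal bovine serum | Detection: CellTiter-Glo luminescence measuring cellular ATP | Read-out: % viability vs DMSO wells | Plate: Collagen-coated 384-well format | Times: 72 h exposure, 37 °C, 5% CO2, 30 min RT equilibration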

[3] = growth inhibitors of H69AR lung tumor, primary screen, human, duplicate replicates (AID 580;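 active = viability at or under a set limit in both replicates, limit being median viability minus 3 SD, cut at about 48% in these data, passing the limit was not always enough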;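 also: 100% = mean luminescence of untreated wells and 0% = no signal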); settings: H69AR lung tumor cells viability, ATP luminescence, 72 h; at 10 µM; stronger effect = lower value
[4] = reversal of MRP1-mediated doxorubicin resistance, pilot screen, H69AR cells, doxorubicin co-treatment (AID 601;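 active = viability loss from added drug above about 55%, and viability with drug at most 40%, in both replicates, limit read from the data, passing the limit was not always enough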); settings: CellTiter-Glo, 72 h, at 10 µM; for differential viability (reversal): stronger effect = higher value
[5] = 384-well plate pilot, post-Golgi transport modulator project, inhibition of yeast transport mutant growth (AID 636; in the data active = inhibition above about 31%); settings: absorbance 615 nm, about 18 h, stronger effect = higher value
[6] = growth suppression of yeast trafficking mutant, preliminary HTS, modulators of trafficking downstream of Golgi apparatus project, 1536-format plate, OD 615 nm (AID 637; in the data active = inhibition above about 30%); settings: yeast transport mutant growth, absorbance 615 nm, 18 h; stronger effect = higher value
[7] = H69AR cells + 2 uM doxorubicin, measured here: viability with 2 uM doxorubicin, stronger effect = lower value
[8] = H69AR cells, compound alone cytotoxicity

SMILES | viability [1] | viability [2] | viability [3] | differential viability (reversal) ([4]; H69AR cells + 2 uM doxorubicin) | viability [4, 7] | viability [4, 8] | inhibition [5] | inhibition [6]
O=C(NCCCN1CCCC1=O)C1CCN(S(=O)(=O)N2CCOCC2)CC1 | 90% (inactive) | 118% (inactive) | 100% (inactive) | 5.27% (inactive) | 94.8% | 100% | 5.41% (inactive) | -1.45% (inactive)
CCCc1cc(=O)[nH]c(Nc2ccc(OC)c(Cl)c2)n1 | 115% (inactive) | 76.1% (inactive) | 70.6% (inactive) | -7.59% (inactive) | 78.2% | 70.6% | -3.51% (inactive) | 4.43% (inactive)
COCCOC(=O)C1=C(C)NC(C)=C(C(=O)OC(C)C)C1c1cccc([N+](=O)[O-])c1 (stereo not drawn) | 89% (inactive) | 65.2% (inactive) | 77.4% (inactive) | -19% (inactive) | 96.4% | 77.4% | 1.56% (inactive) | 16.2% (inactive)
COc1ccc(Nc2nc(Nc3ccc(OC)cc3)nc(-n3[nH]c(=O)c(C)c3C)n2)cc1 | 79% (inactive) | 92.8% (inactive) | 12.1% (active) | 1.18% (inactive) | 11% | 12.1% | -4.32% (inactive) | 16.9% (inactive)
CN1CC=C2C(C#N)=C(N)C(C#N)(C#N)C(Cc3ccccc3)C2C1 (stereo not drawn) | 85% (inactive) | 69% (inactive) | 84.6% (inactive) | -2.88% (inactive) | 87.5% | 84.6% | -8.22% (inactive) | -7.26% (inactive)
COCCCN1C(=O)C(=O)/C(=C(/O)c2ccc(OC)cc2)C1c1ccc(O)c(OC)c1 (stereo not drawn) | 104% (inactive) | 109% (inactive) | 103% (inactive) | 6.55% (inactive) | 96.9% | 103% | -2.53% (inactive) | -1.45% (inactive)
CC1CN(C(=O)CSc2ncnc3sccc23)CC(C)O1 (stereo not drawn) | 80% (inactive) | 103% (inactive) | 99.6% (inactive) | -2.15% (inactive) | 102% | 99.6% | -5.75% (inactive) | 0% (inactive)
CCCCN1C(=O)C2C(C(=O)Nc3cccc(OC)c3)C3C=CC2(O3)C1C(=O)NC1CCCCC1C (stereo not drawn) | 101% (inactive) | 82.7% (inactive) | 82.1% (inactive) | 3.86% (inactive) | 78.2% | 82.1% | -2.86% (inactive) | -3.11% (inactive)
Cc1ccc(-c2nc3cc(NC(=O)C(C)C)ccc3o2)cc1C | 80% (inactive) | 51.8% (inactive) | 72.9% (inactive) | 2.97% (inactive) | 69.9% | 72.9% | -4.66% (inactive) | -8.55% (inactive)
Cc1cc(=O)oc2cc(OCC(=O)OCC(=O)N3CCc4ccccc43)ccc12 | 103% (inactive) | 101% (inactive) | 93.2% (inactive) | -2.07% (inactive) | 95.3% | 93.2% | -8.38% (inactive) | -4.55% (inactive)
Cn1c(CN2CCCCC2)nc2cc(NC(=O)c3ccccc3)ccc21 | 54% (inactive) | 102% (inactive) | 88.5% (inactive) | -5.74% (inactive) | 94.2% | 88.5% | -7.53% (inactive) | -3.09% (inactive)
Cc1cc(C)cc(OCC(=O)NC2=NCCS2)c1 | 100% (inactive) | 87.5% (inactive) | 96.1% (inactive) | 2.82% (inactive) | 93.3% | 96.1% | 0.39% (inactive) | 1.48% (inactive)
Cc1cccc(NC(=O)c2ccc3ccccc3n2)n1 | 91% (inactive) | 86.6% (inactive) | 76.3% (inactive) | -18.1% (inactive) | 94.3% | 76.3% | -0.13% (inactive) | -1.83% (inactive)
Cc1nnc(NC(=O)C2CCCO2)s1 (stereo not drawn) | 90% (inactive) | 105% (inactive) | 96.4% (inactive) | -10.5% (inactive) | 107% | 96.4% | -2.47% (inactive) | -0.91% (inactive)
COc1ccc(/C(O)=C2\C(=O)C(=O)N(c3cc(C)on3)C2c2ccccc2OC)cc1 (stereo not drawn) | 105% (inactive) | 101% (inactive) | 78.5% (inactive) | -6.79% (inactive) | 85.3% | 78.5% | -8.27% (inactive) | -5.09% (inactive)
O=C(CSCc1ccc(F)cc1)NC1CCCC1 | 137% (inactive) | 108% (inactive) | 95.8% (inactive) | 13.6% (inactive) | 82.2% | 95.8% | -3.9% (inactive) | 4.1% (inactive)
Cc1cc(NC(=O)C(C)(C)C)no1 | 82% (inactive) | 92.7% (inactive) | 99.2% (inactive) | 16% (inactive) | 83.3% | 99.2% | -1.2% (inactive) | -0.73% (inactive)
CS(=O)(=O)N(CC(=O)NCCSCc1cccc(Cl)c1)c1ccc2c(c1)OCO2 | 94% (inactive) | 97.9% (inactive) | 93.4% (inactive) | -4.33% (inactive) | 97.8% | 93.4% | -2.21% (inactive) | -2.62% (inactive)

SMILES | viability [1] | viability [2] | viability [3] | differential viability (reversal) ([4]; H69AR cells + 2 uM doxorubicin) | viability [4, 7] | viability [4, 8] | inhibition [5] | inhibition [6]
Cc1ccc(-n2ncc3c(=O)n(CC(=O)N4CCCc5ccccc54)cnc32)cc1C | 82% (inactive) | 60.5% (inactive) | 90.8% (inactive) | -10% (inactive) | 101% | 90.8% | 6.08% (inactive) | -2.73% (inactive)
CCOC(=O)c1[nH]c(CSc2nnc(-c3ccncc3)n2CCOC)c(C(=O)OCC)c1C | 94% (inactive) | 96.7% (inactive) | 94.8% (inactive) | 4.23% (inactive) | 90.6% | 94.8% | -5.19% (inactive) | 1.31% (inactive)
COCCc1ccc(OCC(O)CNC(C)C)cc1 (stereo not drawn) | 117% (inactive) | 70.4% (inactive) | 98.3% (inactive) | -7.28% (inactive) | 106% | 98.3% | -2.86% (inactive) | 1.33% (inactive)
O=C(COC(=O)c1ccccc1C(=O)c1ccccc1)c1ccco1 | 59% (inactive) | 105% (inactive) | 90.3% (inactive) | 2.52% (inactive) | 87.8% | 90.3% | -1.1% (inactive) | 2.36% (inactive)
CC(C)CN(CC(C)C)C(=O)CS(=O)(=O)Cc1ccccc1 | 87% (inactive) | 98.8% (inactive) | 91.4% (inactive) | 3.15% (inactive) | 88.2% | 91.4% | -5.75% (inactive) | 1.13% (inactive)
CCCN1Cc2cccc(C(=O)NCc3cccs3)c2C1=O | 86% (inactive) | 111% (inactive) | 90.6% (inactive) | -0.255% (inactive) | 90.8% | 90.6% | -6% (inactive) | -1.45% (inactive)
O=C(O)c1cc(-c2ccccc2)nc2ccccc12 | 91% (inactive) | 92.7% (inactive) | 76.7% (inactive) | 2.04% (inactive) | 74.6% | 76.7% | 2.99% (inactive) | 4.83% (inactive)
O=C(O)c1ccccc1Nc1cccc(C(F)(F)F)c1 | 135% (inactive) | 69.6% (inactive) | 88.6% (inactive) | 11.3% (inactive) | 77.3% | 88.6% | -1.3% (inactive) | 2% (inactive)
CCOC(=O)c1sc(NC(=O)CSc2nnc(-c3ccc(OC)cc3)n2CCOC)nc1C | 99% (inactive) | 97.2% (inactive) | 101% (inactive) | 21.8% (inactive) | 79.6% | 101% | -4.94% (inactive) | 1.31% (inactive)
Cc1nc2ccccn2c(=O)c1CCN1CCC(C(=O)c2ccc(F)cc2)CC1 | 75% (inactive) | 83.6% (inactive) | 86.3% (inactive) | -15.1% (inactive) | 101% | 86.3% | 1.69% (inactive) | 17.2% (inactive)
Cc1onc(-c2ccccc2)c1C(=O)Nc1sc2c(c1C(N)=O)CCC2 | 88.5% (inactive) | 53.5% (inactive) | 62.1% (inactive) | -20.8% (inactive) | 82.8% | 62.1% | -1.71% (inactive) | -1% (inactive)
O=C(Cn1c(=O)oc2ccccc21)N1CCN(c2ccccc2)CC1 | 94% (inactive) | 104% (inactive) | 88.8% (inactive) | -3.33% (inactive) | 92.1% | 88.8% | -8.63% (inactive) | 8.18% (inactive)
O=C(Nc1ccc2c(c1)nc1n2CCN(Cc2ccccc2)C1)c1cccs1 | 76.5% (inactive) | 88.7% (inactive) | 80.2% (inactive) | -12.4% (inactive) | 92.6% | 80.2% | -5.89% (inactive) | 6.19% (inactive)
CCCCn1cnc2c(c1=O)c1nc3ccccc3nc1n2Cc1ccc2c(c1)OCO2 | 85% (inactive) | 85.9% (inactive) | 68.9% (inactive) | -5.45% (inactive) | 74.3% | 68.9% | -5.14% (inactive) | -1.82% (inactive)
CN(C)CCCN1c2ccccc2CCc2ccc(Cl)cc21 | 78% (inactive) | 5.55% (active) | 65.2% (inactive) | 12% (inactive) | 53.2% | 65.2% | -0.26% (inactive) | 1.17% (inactive)
CC(=O)Oc1ccc(C(c2ccc(OC(C)=O)cc2)c2ccccn2)cc1 | 91% (inactive) | 79% (inactive) | 94.9% (inactive) | -0.25% (inactive) | 95.2% | 94.9% | -0.52% (inactive) | 0.83% (inactive)
CN(C)C(=O)CSc1nnc2sc3ccccc3n12 | 71% (inactive) | 105% (inactive) | 89.2% (inactive) | -6.11% (inactive) | 95.3% | 89.2% | -8.63% (inactive) | 1.82% (inactive)
CC1CC(C)CN(c2nc3c(c(=O)[nH]c(=O)n3C)n2CCCSc2nc3ccccc3s2)C1 (stereo not drawn) | 59% (inactive) | 115% (inactive) | 100% (inactive) | -5.73% (inactive) | 106% | 100% | -0.14% (inactive) | 4.36% (inactive)
